{"source": "ChEMBL document CHEMBL5724801", "about": "“EUbOPEN Chemogenomics Library - Multiplex” (2024)", "key": {"Fibroblast": {"tested_on": "Fibroblast", "assay": "Multiplex assay against human fibroblast", "assay_type": "toxicity, cell-based", "outline": "(§1)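 Hoechst33342, BioTracker Green Microtubule Cytoskeleton Dye, MitoTracker Red and Annexin V Alexa Fluor 680 were added to live cells at seeding, and imaging on a CQ1 microscope at 37°C and 5% CO2 followed compound addition. Gating by CellPathfinder machine learning separated cells into Hoechst high-intensity objects or normal cells, then normal cells into healthy, pyknosed or fragmented nuclei, then pyknosed cells into mitotic or apoptotic. Per cents of healthy-nucleus cells are reported for the tubulin, mitochondrial-mass and membrane-permeability phenotypes.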"}, "HEK-293T": {"tested_on": "HEK-293T", "assay": "Multiplex assay against HEK293T", "assay_type": "toxicity, cell-based", "conditions": "human", "outline": "as §1"}, "[1]": {"conditions": "24 h, 10 µM, compound concentration 10 uM"}, "[2]": {"conditions": "48 h, 1 µM, compound concentration 1 uM"}, "[3]": {"conditions": "48 h, 10 µM, compound concentration 10 uM"}, "[4]": {"conditions": "12 h, 1 µM, compound concentration 1 uM"}, "[5]": {"conditions": "12 h, 10 µM, compound concentration 10 uM"}, "[6]": {"conditions": "24 h, 1 µM, compound concentration 1 uM"}}, "note": "“And” between values parts separate entries of the source, which are not always exact repeats. Equal values may be shown once.", "data": [{"smiles": "CCc1nn2c(C)cc(C)nc2c1Cc1ccc(-c2nnc(C3CCNCC3)o2)cc1", "values": [{"measurement": "Population Hoechst High Intensity Objects (%)", "setting": "Fibroblast; [1]", "value": "9% and 3%"}, {"measurement": "Population Membrane Permeable-Phenotype (%)", "setting": "Fibroblast; [1]", "value": "0% and 11%"}, {"measurement": "Population Mitochondria Different-Phenotype (%)", "setting": "Fibroblast; [1]", "value": "22% and 16%"}, {"measurement": "Population Mitotic Cells (%)", "setting": "Fibroblast; [1]", "value": "46% and 44%"}, {"measurement": "Population Normal (%)", "setting": "Fibroblast; [1]", "value": "90% and 96%"}, {"measurement": "Population Pyknosed Nuclei (%)", "setting": "Fibroblast; [1]", "value": 17, "unit": "%"}, {"measurement": "Population Tubulin-Different-Phenotype (%)", "setting": "Fibroblast; [1]", "value": "79% and 80%"}, {"measurement": "Total Cell Count", "setting": "Fibroblast; [1]", "value": "185 and 151"}, {"measurement": "Population Apoptotic (%)", "setting": "Fibroblast; [2]", "value": "76% and 62%"}, {"measurement": "Population Fragmented Nuclei (%)", "setting": "Fibroblast; [2]", "value": "21% and 30%"}, {"measurement": "Population Healthy Nuclei (%)", "setting": "Fibroblast; [2]", "value": "70% and 54%"}, {"measurement": "Population Hoechst High Intensity Objects (%)", "setting": "Fibroblast; [2]", "value": 4, "unit": "%"}, {"measurement": "Population Membrane Permeable-Phenotype (%)", "setting": "Fibroblast; [2]", "value": "1% and 3%"}, {"measurement": "Population Mitochondria Different-Phenotype (%)", "setting": "Fibroblast; [2]", "value": "2% and 12%"}, {"measurement": "Population Mitotic Cells (%)", "setting": "Fibroblast; [2]", "value": "23% and 37%"}, {"measurement": "Population Normal (%)", "setting": "Fibroblast; [2]", "value": 95, "unit": "%"}, {"measurement": "Population Pyknosed Nuclei (%)", "setting": "Fibroblast; [2]", "value": "7% and 14%"}, {"measurement": "Population Tubulin-Different-Phenotype (%)", "setting": "Fibroblast; [2]", "value": "32% and 54%"}, {"measurement": "Total Cell Count", "setting": "Fibroblast; [2]", "value": "172 and 168"}, {"measurement": "Population Apoptotic (%)", "setting": "Fibroblast; [3]", "value": "84% and 54%"}, {"measurement": "Population Fragmented Nuclei (%)", "setting": "Fibroblast; [3]", "value": "23% and 45%"}, {"measurement": "Population Healthy Nuclei (%)", "setting": "Fibroblast; [3]", "value": "62% and 47%"}, {"measurement": "Population Hoechst High Intensity Objects (%)", "setting": "Fibroblast; [3]", "value": "9% and 2%"}, {"measurement": "Population Membrane Permeable-Phenotype (%)", "setting": "Fibroblast; [3]", "value": "0% and 2%"}, {"measurement": "Population Mitochondria Different-Phenotype (%)", "setting": "Fibroblast; [3]", "value": "16% and 17%"}, {"measurement": "Population Mitotic Cells (%)", "setting": "Fibroblast; [3]", "value": "15% and 45%"}, {"measurement": "Population Normal (%)", "setting": "Fibroblast; [3]", "value": "90% and 97%"}, {"measurement": "Population Pyknosed Nuclei (%)", "setting": "Fibroblast; [3]", "value": "13% and 7%"}, {"measurement": "Population Tubulin-Different-Phenotype (%)", "setting": "Fibroblast; [3]", "value": "73% and 78%"}, {"measurement": "Total Cell Count", "setting": "Fibroblast; [3]", "value": "208 and 161"}, {"measurement": "Population Apoptotic (%)", "setting": "HEK-293T; [4]", "value": "35% and 51%"}, {"measurement": "Population Fragmented Nuclei (%)", "setting": "HEK-293T; [4]", "value": "9% and 7%"}, {"measurement": "Population Healthy Nuclei (%)", "setting": "HEK-293T; [4]", "value": "80% and 78%"}, {"measurement": "Population Hoechst High Intensity Objects (%)", "setting": "HEK-293T; [4]", "value": "7% and 5%"}, {"measurement": "Population Membrane Permeable-Phenotype (%)", "setting": "HEK-293T; [4]", "value": 0, "unit": "%"}, {"measurement": "Population Mitochondria Different-Phenotype (%)", "setting": "HEK-293T; [4]", "value": "54% and 62%"}, {"measurement": "Population Mitotic Cells (%)", "setting": "HEK-293T; [4]", "value": "64% and 48%"}, {"measurement": "Population Normal (%)", "setting": "HEK-293T; [4]", "value": "92% and 94%"}, {"measurement": "Population Pyknosed Nuclei (%)", "setting": "HEK-293T; [4]", "value": "10% and 13%"}, {"measurement": "Population Tubulin-Different-Phenotype (%)", "setting": "HEK-293T; [4]", "value": "37% and 19%"}, {"measurement": "Total Cell Count", "setting": "HEK-293T; [4]", "value": "401 and 395"}, {"measurement": "Population Apoptotic (%)", "setting": "HEK-293T; [5]", "value": "63% and 56%"}, {"measurement": "Population Fragmented Nuclei (%)", "setting": "HEK-293T; [5]", "value": "6% and 4%"}, {"measurement": "Population Healthy Nuclei (%)", "setting": "HEK-293T; [5]", "value": "68% and 78%"}, {"measurement": "Population Hoechst High Intensity Objects (%)", "setting": "HEK-293T; [5]", "value": "11% and 12%"}, {"measurement": "Population Membrane Permeable-Phenotype (%)", "setting": "HEK-293T; [5]", "value": 0, "unit": "%"}, {"measurement": "Population Mitochondria Different-Phenotype (%)", "setting": "HEK-293T; [5]", "value": "85% and 86%"}, {"measurement": "Population Mitotic Cells (%)", "setting": "HEK-293T; [5]", "value": "36% and 43%"}, {"measurement": "Population Normal (%)", "setting": "HEK-293T; [5]", "value": "88% and 87%"}, {"measurement": "Population Pyknosed Nuclei (%)", "setting": "HEK-293T; [5]", "value": "25% and 17%"}, {"measurement": "Population Tubulin-Different-Phenotype (%)", "setting": "HEK-293T; [5]", "value": "65% and 48%"}, {"measurement": "Total Cell Count", "setting": "HEK-293T; [5]", "value": "319 and 293"}, {"measurement": "Population Apoptotic (%)", "setting": "HEK-293T; [6]", "value": "44% and 34%"}, {"measurement": "Population Fragmented Nuclei (%)", "setting": "HEK-293T; [6]", "value": "10% and 7%"}, {"measurement": "Population Healthy Nuclei (%)", "setting": "HEK-293T; [6]", "value": "76% and 78%"}, {"measurement": "Population Hoechst High Intensity Objects (%)", "setting": "HEK-293T; [6]", "value": "4% and 5%"}, {"measurement": "Population Membrane Permeable-Phenotype (%)", "setting": "HEK-293T; [6]", "value": 0, "unit": "%"}, {"measurement": "Population Mitochondria Different-Phenotype (%)", "setting": "HEK-293T; [6]", "value": "36% and 50%"}, {"measurement": "Population Mitotic Cells (%)", "setting": "HEK-293T; [6]", "value": "55% and 65%"}, {"measurement": "Population Normal (%)", "setting": "HEK-293T; [6]", "value": "95% and 94%"}, {"measurement": "Population Pyknosed Nuclei (%)", "setting": "HEK-293T; [6]", "value": 13, "unit": "%"}, {"measurement": "Population Tubulin-Different-Phenotype (%)", "setting": "HEK-293T; [6]", "value": "23% and 19%"}, {"measurement": "Total Cell Count", "setting": "HEK-293T; [6]", "value": "529 and 542"}, {"measurement": "Population Apoptotic (%)", "setting": "HEK-293T; [1]", "value": "69% and 41%"}, {"measurement": "Population Fragmented Nuclei (%)", "setting": "HEK-293T; [1]", "value": "11% and 10%"}, {"measurement": "Population Healthy Nuclei (%)", "setting": "HEK-293T; [1]", "value": "72% and 77%"}, {"measurement": "Population Hoechst High Intensity Objects (%)", "setting": "HEK-293T; [1]", "value": "5% and 7%"}, {"measurement": "Population Membrane Permeable-Phenotype (%)", "setting": "HEK-293T; [1]", "value": 0, "unit": "%"}, {"measurement": "Population Mitochondria Different-Phenotype (%)", "setting": "HEK-293T; [1]", "value": "73% and 78%"}, {"measurement": "Population Mitotic Cells (%)", "setting": "HEK-293T; [1]", "value": "30% and 58%"}, {"measurement": "Population Normal (%)", "setting": "HEK-293T; [1]", "value": "94% and 92%"}, {"measurement": "Population Pyknosed Nuclei (%)", "setting": "HEK-293T; [1]", "value": "15% and 11%"}, {"measurement": "Population Tubulin-Different-Phenotype (%)", "setting": "HEK-293T; [1]", "value": "50% and 45%"}, {"measurement": "Total Cell Count", "setting": "HEK-293T; [1]", "value": "448 and 389"}, {"measurement": "Population Apoptotic (%)", "setting": "HEK-293T; [2]", "value": "28% and 32%"}, {"measurement": "Population Fragmented Nuclei (%)", "setting": "HEK-293T; [2]", "value": "12% and 11%"}, {"measurement": "Population Healthy Nuclei (%)", "setting": "HEK-293T; [2]", "value": "79% and 83%"}, {"measurement": "Population Hoechst High Intensity Objects (%)", "setting": "HEK-293T; [2]", "value": "2% and 5%"}, {"measurement": "Population Membrane Permeable-Phenotype (%)", "setting": "HEK-293T; [2]", "value": 0, "unit": "%"}, {"measurement": "Population Mitochondria Different-Phenotype (%)", "setting": "HEK-293T; [2]", "value": "25% and 24%"}, {"measurement": "Population Mitotic Cells (%)", "setting": "HEK-293T; [2]", "value": "71% and 67%"}, {"measurement": "Population Normal (%)", "setting": "HEK-293T; [2]", "value": "97% and 94%"}, {"measurement": "Population Pyknosed Nuclei (%)", "setting": "HEK-293T; [2]", "value": "8% and 5%"}, {"measurement": "Population Tubulin-Different-Phenotype (%)", "setting": "HEK-293T; [2]", "value": "15% and 10%"}, {"measurement": "Total Cell Count", "setting": "HEK-293T; [2]", "value": "842 and 829"}, {"measurement": "Population Apoptotic (%)", "setting": "HEK-293T; [3]", "value": "54% and 50%"}, {"measurement": "Population Fragmented Nuclei (%)", "setting": "HEK-293T; [3]", "value": "14% and 12%"}, {"measurement": "Population Healthy Nuclei (%)", "setting": "HEK-293T; [3]", "value": "72% and 80%"}, {"measurement": "Population Hoechst High Intensity Objects (%)", "setting": "HEK-293T; [3]", "value": "4% and 3%"}, {"measurement": "Population Membrane Permeable-Phenotype (%)", "setting": "HEK-293T; [3]", "value": 0, "unit": "%"}, {"measurement": "Population Mitochondria Different-Phenotype (%)", "setting": "HEK-293T; [3]", "value": "59% and 56%"}, {"measurement": "Population Mitotic Cells (%)", "setting": "HEK-293T; [3]", "value": "45% and 50%"}, {"measurement": "Population Normal (%)", "setting": "HEK-293T; [3]", "value": "95% and 96%"}, {"measurement": "Population Pyknosed Nuclei (%)", "setting": "HEK-293T; [3]", "value": "13% and 6%"}, {"measurement": "Population Tubulin-Different-Phenotype (%)", "setting": "HEK-293T; [3]", "value": "32% and 26%"}, {"measurement": "Total Cell Count", "setting": "HEK-293T; [3]", "value": "517 and 607"}]}]}
